Laboratory results as given in ChEMBL document CHEMBL1914398, “Synthesis and evaluation of novel N-fluoropyridyl derivatives of tropane as potential PET imaging agents for the dopamine transporter” (Bioorg Med Chem Lett, 2011).

What was measured:
[1] = target: Sodium-dependent serotonin transporter (Homo sapiens, UniProt P31645); test: Displacement of [125I]-IDAM from SERT transfected in pig LLC-PK1 cells by radioligand competition binding assay; type: cell-based
[2] = Selectivity ratio of Ki for SERT to Ki for DAT
[3] = Selectivity ratio of Ki for NET to Ki for DAT
[4] = target: Sodium-dependent dopamine transporter (Homo sapiens, UniProt Q01959); test: Displacement of [125I]-IPT from DAT transfected in pig LLC-PK1 cells by radioligand competition binding assay; type: cell-based
[5] = target: Sodium-dependent noradrenaline transporter (Homo sapiens, UniProt P23975); test: Displacement of [125I]-INXT from NET transfected in pig LLC-PK1 cells by radioligand competition binding assay; type: cell-based
Hippocampus [6] = test: Drug uptake in Sprague-Dawley rat hippocampus at 25 uCi, iv after 2 mins by gamma counter; type: ADME, organism-based; conditions: in vivo
Outline: (§1)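 Normal male Sprague-Dawley rats were given 25 µCi of the 18F-tracer via the femoral vein. Rats (n = 5 per time point) were sacrificed at 2, 60, 120 or 180 min post-injection. Brain regions were dissected and weighed, and radioactivity was gamma-counted. Values are %ID/g, calculated against diluted aliquots of the injected dose, as mean ± S.D.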

Nucleic Acid [7] = test: Ratio of drug uptake in cortex to cerebellum in Sprague-Dawley rat at 25 uCi, iv after 2 mins; type: ADME, organism-based; conditions: in vivo
Outline: (§2)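 Region-to-cerebellum uptake ratios were calculated from %ID/g values (n = 5 rats per time point). These came from normal male Sprague-Dawley rats given 25 µCi of the 18F-tracer through the femoral vein and dissected at 2, 60, 120 or 180 min. Tissue was gamma-counted, and cerebellum served as the non-target background region.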

Nucleic Acid [8] = test: Ratio of drug uptake in striatum to cerebellum in Sprague-Dawley rat at 25 uCi, iv after 2 mins; type: ADME, organism-based; conditions: in vivo; outline: as §2
Cerebellum [9] = test: Drug uptake in Sprague-Dawley rat cerebellum at 25 uCi, iv after 2 mins by gamma counter; type: ADME, organism-based; conditions: in vivo; outline: as §1
Striatum [10] = test: Drug uptake in Sprague-Dawley rat striatum at 25 uCi, iv after 2 mins by gamma counter; type: ADME, organism-based; conditions: in vivo; outline: as §1
Nucleic Acid [11] = test: Ratio of drug uptake in hippocampus to cerebellum in Sprague-Dawley rat at 25 uCi, iv after 180 mins; type: ADME, organism-based; conditions: in vivo, 3 h; outline: as §2
[12] = Drug uptake in Sprague-Dawley rat putamen at 2.5 mCi, iv after 60 mins post injection measured by autoradiographic technique; type: ADME, organism-based; conditions: in vivo, 1 h
Outline: (§3)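 For ex vivo autoradiography, normal Sprague-Dawley rats received 2.5 mCi of the 18F-tracer intravenously and were sacrificed at 60 min post-injection. Brains were removed immediately, frozen and sectioned. Dried sections were exposed to film overnight in an autoradiographic cassette to map regional radioactivity.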

Hippocampus [13] = test: Drug uptake in Sprague-Dawley rat hippocampus at 25 uCi, iv after 60 mins by gamma counter; type: ADME, organism-based; conditions: in vivo, 1 h; outline: as §1
Striatum [14] = test: Drug uptake in Sprague-Dawley rat striatum at 25 uCi, iv after 120 mins by gamma counter; type: ADME, organism-based; conditions: in vivo, 2 h; outline: as §1
Nucleic Acid [15] = test: Ratio of drug uptake in cortex to cerebellum in Sprague-Dawley rat at 25 uCi, iv after 60 mins; type: ADME, organism-based; conditions: in vivo, 1 h; outline: as §2
Cortex [16] = test: Drug uptake in Sprague-Dawley rat cortex at 25 uCi, iv after 180 mins by gamma counter; type: ADME, organism-based; conditions: in vivo, 3 h; outline: as §1
Cortex [17] = test: Drug uptake in Sprague-Dawley rat cortex at 2.5 mCi, iv after 60 mins post injection measured by autoradiographic technique; type: ADME, organism-based; conditions: in vivo, 1 h; outline: as §3
Cerebellum [18] = test: Drug uptake in Sprague-Dawley rat cerebellum at 25 uCi, iv after 60 mins by gamma counter; type: ADME, organism-based; conditions: in vivo, 1 h; outline: as §1
Hypothalamus [19] = test: Drug uptake in Sprague-Dawley rat hypothalamus at 25 uCi, iv after 180 mins by gamma counter; type: ADME, organism-based; conditions: in vivo, 3 h; outline: as §1
Nucleic Acid [20] = test: Ratio of drug uptake in striatum to cerebellum in Sprague-Dawley rat at 25 uCi, iv after 120 mins; type: ADME, organism-based; conditions: in vivo, 2 h; outline: as §2
Hypothalamus [21] = test: Drug uptake in Sprague-Dawley rat hypothalamus at 25 uCi, iv after 60 mins by gamma counter; type: ADME, organism-based; conditions: in vivo, 1 h; outline: as §1
Hypothalamus [22] = test: Drug uptake in Sprague-Dawley rat hypothalamus at 25 uCi, iv after 2 mins by gamma counter; type: ADME, organism-based; conditions: in vivo; outline: as §1
Hypothalamus [23] = test: Drug uptake in Sprague-Dawley rat hypothalamus at 25 uCi, iv after 120 mins by gamma counter; type: ADME, organism-based; conditions: in vivo, 2 h; outline: as §1
Striatum [24] = test: Drug uptake in Sprague-Dawley rat striatum at 2.5 mCi, iv after 60 mins post injection measured by autoradiographic technique; type: ADME, organism-based; conditions: in vivo, 1 h; outline: as §3
Nucleic Acid [25] = test: Ratio of drug uptake in cortex to cerebellum in Sprague-Dawley rat at 25 uCi, iv after 120 mins; type: ADME, organism-based; conditions: in vivo, 2 h; outline: as §2
Nucleic Acid [26] = test: Ratio of drug uptake in striatum to cerebellum in Sprague-Dawley rat at 25 uCi, iv after 60 mins; type: ADME, organism-based; conditions: in vivo, 1 h; outline: as §2
[27] = Lipophilicity, log P of the compound; type: physicochemical; conditions: octanol/water
Cortex [28] = test: Drug uptake in Sprague-Dawley rat cortex at 25 uCi, iv after 120 mins by gamma counter; type: ADME, organism-based; conditions: in vivo, 2 h; outline: as §1
Cortex [29] = test: Drug uptake in Sprague-Dawley rat cortex at 25 uCi, iv after 2 mins by gamma counter; type: ADME, organism-based; conditions: in vivo; outline: as §1
Brain [30] = test: Drug uptake in Sprague-Dawley rat brain at 25 uCi, iv after 120 mins by gamma counter; type: ADME, organism-based; conditions: in vivo, 2 h; outline: as §1
Brain [31] = test: Drug uptake in Sprague-Dawley rat brain at 25 uCi, iv after 2 mins by gamma counter; type: ADME, organism-based; conditions: in vivo; outline: as §1
[32] = Drug uptake in Sprague-Dawley rat caudate at 2.5 mCi, iv after 60 mins post injection measured by autoradiographic technique; type: ADME, organism-based, Caudate nucleus; conditions: in vivo, 1 h; outline: as §3
Nucleic Acid [33] = test: Ratio of drug uptake in striatum to cerebellum in Sprague-Dawley rat at 25 uCi, iv after 180 mins; type: ADME, organism-based; conditions: in vivo, 3 h; outline: as §2
Nucleic Acid [34] = test: Ratio of drug uptake in hypothalamus to cerebellum in Sprague-Dawley rat at 25 uCi, iv after 180 mins; type: ADME, organism-based; conditions: in vivo, 3 h; outline: as §2
Hippocampus [35] = test: Drug uptake in Sprague-Dawley rat hippocampus at 25 uCi, iv after 180 mins by gamma counter; type: ADME, organism-based; conditions: in vivo, 3 h; outline: as §1
Hippocampus [36] = test: Drug uptake in Sprague-Dawley rat hippocampus at 25 uCi, iv after 120 mins by gamma counter; type: ADME, organism-based; conditions: in vivo, 2 h; outline: as §1
Cortex [37] = test: Drug uptake in Sprague-Dawley rat cortex at 25 uCi, iv after 60 mins by gamma counter; type: ADME, organism-based; conditions: in vivo, 1 h; outline: as §1
Cerebellum [38] = test: Drug uptake in Sprague-Dawley rat cerebellum at 25 uCi, iv after 180 mins by gamma counter; type: ADME, organism-based; conditions: in vivo, 3 h; outline: as §1
Striatum [39] = test: Drug uptake in Sprague-Dawley rat striatum at 25 uCi, iv after 60 mins by gamma counter; type: ADME, organism-based; conditions: in vivo, 1 h; outline: as §1
Nucleic Acid [40] = test: Ratio of drug uptake in hypothalamus to cerebellum in Sprague-Dawley rat at 25 uCi, iv after 120 mins; type: ADME, organism-based; conditions: in vivo, 2 h; outline: as §2
Nucleic Acid [41] = test: Ratio of drug uptake in hypothalamus to cerebellum in Sprague-Dawley rat at 25 uCi, iv after 2 mins; type: ADME, organism-based; conditions: in vivo; outline: as §2
Brain [42] = test: Drug uptake in Sprague-Dawley rat brain at 25 uCi, iv after 60 mins by gamma counter; type: ADME, organism-based; conditions: in vivo, 1 h; outline: as §1
Nucleic Acid [43] = test: Ratio of drug uptake in hippocampus to cerebellum in Sprague-Dawley rat at 25 uCi, iv after 120 mins; type: ADME, organism-based; conditions: in vivo, 2 h; outline: as §2
Nucleic Acid [44] = test: Ratio of drug uptake in cortex to cerebellum in Sprague-Dawley rat at 25 uCi, iv after 180 mins; type: ADME, organism-based; conditions: in vivo, 3 h; outline: as §2
Brain [45] = test: Drug uptake in Sprague-Dawley rat brain at 25 uCi, iv after 180 mins by gamma counter; type: ADME, organism-based; conditions: in vivo, 3 h; outline: as §1
Nucleic Acid [46] = test: Ratio of drug uptake in hippocampus to cerebellum in Sprague-Dawley rat at 25 uCi, iv after 60 mins; type: ADME, organism-based; conditions: in vivo, 1 h; outline: as §2
Striatum [47] = test: Drug uptake in Sprague-Dawley rat striatum at 25 uCi, iv after 180 mins by gamma counter; type: ADME, organism-based; conditions: in vivo, 3 h; outline: as §1
Nucleic Acid [48] = test: Ratio of drug uptake in hippocampus to cerebellum in Sprague-Dawley rat at 25 uCi, iv after 2 mins; type: ADME, organism-based; conditions: in vivo; outline: as §2
Cerebellum [49] = test: Drug uptake in Sprague-Dawley rat cerebellum at 25 uCi, iv after 120 mins by gamma counter; type: ADME, organism-based; conditions: in vivo, 2 h; outline: as §1
Nucleic Acid [50] = test: Ratio of drug uptake in hypothalamus to cerebellum in Sprague-Dawley rat at 25 uCi, iv after 60 mins; type: ADME, organism-based; conditions: in vivo, 1 h; outline: as §2

Sodium-dependent serotonin transporter, sequence (P31645 whole entry): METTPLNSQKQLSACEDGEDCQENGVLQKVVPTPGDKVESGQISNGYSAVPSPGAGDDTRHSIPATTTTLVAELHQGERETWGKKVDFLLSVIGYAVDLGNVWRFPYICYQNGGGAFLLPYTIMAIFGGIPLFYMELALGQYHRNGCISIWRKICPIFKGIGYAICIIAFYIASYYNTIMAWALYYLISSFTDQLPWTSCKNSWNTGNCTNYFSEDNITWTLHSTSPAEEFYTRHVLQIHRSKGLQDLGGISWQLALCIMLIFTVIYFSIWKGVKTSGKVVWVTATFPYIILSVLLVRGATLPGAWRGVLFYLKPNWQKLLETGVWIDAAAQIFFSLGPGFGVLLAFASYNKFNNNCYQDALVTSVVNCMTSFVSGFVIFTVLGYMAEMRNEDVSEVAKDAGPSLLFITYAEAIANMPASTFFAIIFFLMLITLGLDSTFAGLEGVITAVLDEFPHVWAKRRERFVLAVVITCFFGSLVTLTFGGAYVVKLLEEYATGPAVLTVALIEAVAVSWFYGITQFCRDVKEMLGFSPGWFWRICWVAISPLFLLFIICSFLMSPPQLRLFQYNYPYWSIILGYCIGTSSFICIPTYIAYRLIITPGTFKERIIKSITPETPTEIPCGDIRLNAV
Sodium-dependent dopamine transporter, sequence (Q01959 whole entry): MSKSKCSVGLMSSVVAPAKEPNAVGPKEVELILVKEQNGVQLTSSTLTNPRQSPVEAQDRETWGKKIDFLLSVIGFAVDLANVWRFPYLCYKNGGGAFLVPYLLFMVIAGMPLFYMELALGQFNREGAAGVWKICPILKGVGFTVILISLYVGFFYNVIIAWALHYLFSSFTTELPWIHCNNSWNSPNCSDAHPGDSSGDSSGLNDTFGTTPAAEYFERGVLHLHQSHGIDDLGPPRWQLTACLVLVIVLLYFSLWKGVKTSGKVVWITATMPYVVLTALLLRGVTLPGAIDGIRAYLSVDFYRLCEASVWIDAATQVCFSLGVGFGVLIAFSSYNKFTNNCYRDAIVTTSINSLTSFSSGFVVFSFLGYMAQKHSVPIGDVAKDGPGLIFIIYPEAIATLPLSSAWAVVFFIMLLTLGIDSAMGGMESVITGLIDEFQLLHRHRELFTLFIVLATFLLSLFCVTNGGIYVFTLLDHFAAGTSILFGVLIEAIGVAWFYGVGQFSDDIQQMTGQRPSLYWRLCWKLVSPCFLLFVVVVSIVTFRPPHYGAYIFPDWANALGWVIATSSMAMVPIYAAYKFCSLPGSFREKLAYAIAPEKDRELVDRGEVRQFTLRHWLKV
Sodium-dependent noradrenaline transporter, sequence (P23975 whole entry): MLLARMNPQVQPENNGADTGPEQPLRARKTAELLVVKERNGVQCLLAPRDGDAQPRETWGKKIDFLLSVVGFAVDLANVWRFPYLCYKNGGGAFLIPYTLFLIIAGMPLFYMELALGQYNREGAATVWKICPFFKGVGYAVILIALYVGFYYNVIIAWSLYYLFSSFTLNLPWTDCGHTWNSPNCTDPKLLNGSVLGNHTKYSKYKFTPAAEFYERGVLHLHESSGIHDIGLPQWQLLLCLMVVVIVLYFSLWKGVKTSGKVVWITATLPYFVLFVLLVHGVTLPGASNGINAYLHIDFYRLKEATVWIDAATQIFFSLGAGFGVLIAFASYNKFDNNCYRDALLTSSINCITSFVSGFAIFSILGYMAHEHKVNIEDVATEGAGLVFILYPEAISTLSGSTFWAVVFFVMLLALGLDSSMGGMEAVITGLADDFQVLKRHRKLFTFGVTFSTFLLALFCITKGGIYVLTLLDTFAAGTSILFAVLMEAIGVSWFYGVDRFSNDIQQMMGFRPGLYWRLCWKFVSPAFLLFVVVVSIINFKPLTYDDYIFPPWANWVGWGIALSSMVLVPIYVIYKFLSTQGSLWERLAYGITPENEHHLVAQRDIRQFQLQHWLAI

SMILES: CN1C2CCC1[C@@H](C(=O)Nc1cccc(F)n1)[C@@H](c1ccc(Cl)cc1)C2 (some centres not stated)
- Ki [1]: 29100 nM
- Ratio Ki [2]: 229
- Ratio Ki [3]: 133
- Ki [4]: 127 nM
- Ki [5]: 16900 nM

SMILES: CN1C2CCC1[C@@H](CNc1cccc(Br)n1)[C@@H](c1ccc(Cl)cc1)C2 (some centres not stated)
- Ki [1]: 7.4 nM
- Ratio Ki [2]: 1.3
- Ratio Ki [3]: 5.2
- Ki [4]: 5.6 nM
- Ki [5]: 29.1 nM

SMILES: COC(=O)[C@@H]1C2CCC(C[C@@H]1c1ccc(Cl)cc1)N2C (some centres not stated)
- Ki [4]: 5.1 nM

SMILES: CN1C2CCC1[C@@H](CN(C(=O)OC(C)(C)C)c1cccc([18F])n1)[C@@H](c1ccc(Cl)cc1)C2 (some centres not stated)
- Drug uptake (Hippocampus [6]): 0.36 % ID/g
- Ratio (Nucleic Acid [7]): 0.91
- Ratio (Nucleic Acid [8]): 0.82
- Drug uptake (Cerebellum [9]): 0.49 % ID/g
- Drug uptake (Striatum [10]): 0.4 % ID/g
- Ratio (Nucleic Acid [11]): 1.81
- Drug uptake [12]: Active
- Drug uptake (Hippocampus [13]): 0.28 % ID/g
- Drug uptake (Striatum [14]): 0.12 % ID/g
- Ratio (Nucleic Acid [15]): 1.21
- Drug uptake (Cortex [16]): 0.03 % ID/g
- Drug uptake (Cortex [17]): Active
- Drug uptake (Cerebellum [18]): 0.23 % ID/g
- Drug uptake (Hypothalamus [19]): 0.04 % ID/g
- Ratio (Nucleic Acid [20]): 2.54
- Drug uptake (Hypothalamus [21]): 0.29 % ID/g
- Drug uptake (Hypothalamus [22]): 0.4 % ID/g
- Drug uptake (Hypothalamus [23]): 0.06 % ID/g
- Drug uptake (Striatum [24]): Active
- Ratio (Nucleic Acid [25]): 1.4
- Ratio (Nucleic Acid [26]): 2.02
- logP [27]: 1.88
- Drug uptake (Cortex [28]): 0.07 % ID/g
- Drug uptake (Cortex [29]): 0.45 % ID/g
- Drug uptake (Brain [30]): 0.07 % ID/g
- Drug uptake (Brain [31]): 0.4 % ID/g
- Drug uptake [32]: Active
- Ratio (Nucleic Acid [33]): 3.14
- Ratio (Nucleic Acid [34]): 1.51
- Drug uptake (Hippocampus [35]): 0.05 % ID/g
- Drug uptake (Hippocampus [36]): 0.08 % ID/g
- Drug uptake (Cortex [37]): 0.28 % ID/g
- Drug uptake (Cerebellum [38]): 0.03 % ID/g
- Drug uptake (Striatum [39]): 0.47 % ID/g
- Ratio (Nucleic Acid [40]): 1.31
- Ratio (Nucleic Acid [41]): 0.81
- Drug uptake (Brain [42]): 0.26 % ID/g
- Ratio (Nucleic Acid [43]): 1.61
- Ratio (Nucleic Acid [44]): 0.96
- Drug uptake (Brain [45]): 0.04 % ID/g
- Ratio (Nucleic Acid [46]): 1.21
- Drug uptake (Striatum [47]): 0.09 % ID/g
- Ratio (Nucleic Acid [48]): 0.72
- Drug uptake (Cerebellum [49]): 0.05 % ID/g
- Ratio (Nucleic Acid [50]): 1.24

SMILES: CN1C2CCC1[C@@H](CNc1cccc(F)n1)[C@@H](c1ccc(Cl)cc1)C2 (some centres not stated)
- Ki [1]: 20.6 nM
- Ratio Ki [2]: 5
- Ratio Ki [3]: 16
- Ki [4]: 4.1 nM
- Ki [5]: 66.2 nM

SMILES: COC(=O)[C@@H]1C2CCC(C[C@@H]1c1ccc(Br)cc1)N2C (some centres not stated)
- Ki [4]: 3.5 nM
